The target of the assay is Substance-P receptor (Cavia porcellus) (UniProt P30547). The experiment in a line: Antagonist activity at guinea pig NK1 receptor assessed as effect on ileum contractions. Format: functional, tissue-based. In short, it runs like this:
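Guinea pig ileum in organ bath with Tyrode's solution, 32 °C, gassed 95% O2/5% CO2, resting tension 1 g, 20 min equilibration. Pretreated 10 min with at least three concentrations of test compound in DMSO, then cumulative substance P concentration-response curve versus substance P control curve. KB by Schild method; means, n = 3–5.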
Sequence of Substance-P receptor (Cavia porcellus) (P30547 whole entry): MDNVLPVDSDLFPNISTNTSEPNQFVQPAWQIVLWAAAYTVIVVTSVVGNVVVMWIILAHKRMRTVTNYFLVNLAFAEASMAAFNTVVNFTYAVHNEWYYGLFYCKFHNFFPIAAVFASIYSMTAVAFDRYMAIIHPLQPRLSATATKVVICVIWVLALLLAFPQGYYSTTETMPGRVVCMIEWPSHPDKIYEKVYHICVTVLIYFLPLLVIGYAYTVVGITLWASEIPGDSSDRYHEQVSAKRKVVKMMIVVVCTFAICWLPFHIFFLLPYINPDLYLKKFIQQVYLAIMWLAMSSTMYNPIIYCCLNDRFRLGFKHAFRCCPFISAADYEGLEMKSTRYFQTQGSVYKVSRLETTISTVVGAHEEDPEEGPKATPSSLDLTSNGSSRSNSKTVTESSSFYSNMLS
In the case of `CC(=O)N1C(C)CN(c2nc3c(c(-c4ccccc4C)n2)C(=O)N(Cc2cc(C(F)(F)F)cc(C(F)(F)F)c2)CCCO3)CC1C` (configuration not stated), the Kb came out at 0.679 nM.

As for `Cc1ccccc1-c1ncnc2c1C(=O)N(Cc1cc(C(F)(F)F)cc(C(F)(F)F)c1)C[C@H](C)CO2`, the Kb came to 12.6 nM.

`CC(=O)N1C(C)CN(c2nc3c(c(-c4ccccc4C)n2)C(=O)N(Cc2cc(C(F)(F)F)cc(C(F)(F)F)c2)C[C@@H](C)CO3)CC1C` (some centres not stated): the Kb was found to be 0.545 nM.

In the case of `CC(=O)N1CCN(c2nc3c(c(-c4ccccc4C)n2)C(=O)N(Cc2cc(C(F)(F)F)cc(C(F)(F)F)c2)C[C@H](C)CO3)CC1`, the Kb was 0.139 nM.

For `Cc1ccccc1-c1nc(N(C)C)nc2c1C(=O)N(Cc1cc(C(F)(F)F)cc(C(F)(F)F)c1)C[C@@H](C)CO2`, the antagonist equilibrium constant (Kb) was 52.9 nM.

With `CC(=O)N1C(C)CN(c2nc3c(c(-c4ccccc4C)n2)C(=O)N(Cc2cc(C(F)(F)F)cc(C(F)(F)F)c2)C[C@H](C)CO3)CC1C` (some centres not stated), the antagonist dissociation constant (Kb) was found to be 0.217 nM.

With `Cc1ccccc1-c1ncnc2c1C(=O)N(Cc1cc(C(F)(F)F)cc(C(F)(F)F)c1)C[C@@H](C)CO2`, the Kb stood at 162 nM.

For `Cc1ccccc1-c1nc(N(C)C)nc2c1C(=O)N(Cc1cc(C(F)(F)F)cc(C(F)(F)F)c1)CCCO2`, the Kb amounted to 0.679 nM.

Take `Cc1ccccc1-c1ncnc2c1C(=O)N(Cc1cc(C(F)(F)F)cc(C(F)(F)F)c1)CCCO2`: the antagonist dissociation constant (Kb) was 11.6 nM.

For `Cc1ccccc1-c1nc(N(C)C)nc2c1C(=O)N(Cc1cc(C(F)(F)F)cc(C(F)(F)F)c1)C[C@H](C)CO2`, the Kb was 0.427 nM.

`CC(=O)N1CCN(c2nc3c(c(-c4ccccc4C)n2)C(=O)N(Cc2cc(C(F)(F)F)cc(C(F)(F)F)c2)C[C@@H](C)CO3)CC1`: the antagonist dissociation constant (Kb) worked out at 0.345 nM.

Regarding `CC(=O)N1CCN(c2nc3c(c(-c4ccccc4C)n2)C(=O)N(Cc2cc(C(F)(F)F)cc(C(F)(F)F)c2)CCCO3)CC1`, the antagonist equilibrium constant (Kb) came to 0.105 nM.

The Kb is the equilibrium dissociation constant of an antagonist, usually derived from a functional assay.

These data come from ChEMBL document CHEMBL1143716, “Analysis of crucial structural requirements of 2-substituted pyrimido[4,5-b][1,5]oxazocines as NK(1) receptor antagonist by axially chiral derivatives” (Bioorg Med Chem, 2007).
